{
  "source": "ChEMBL document CHEMBL4382192",
  "about": "“Discovery of a potent dual ALK and EGFR T790M inhibitor” (Eur J Med Chem, 2017)",
  "key": {"[1]": {"molecular_target": "Serine/threonine-protein kinase SBK1 (Homo sapiens) (UniProt Q52WX2)", "assay": "Binding affinity to wild-type human partial length SBK1 (P23 to P348 residues) expressed in mammalian expression system assessed as residual binding level at 1 uM by Kinomescan method relative to control"}, "[2]": {"molecular_target": "Dual specificity mitogen-activated protein kinase kinase 5 (Homo sapiens) (UniProt Q13163)", "assay": "Binding affinity to wild-type human partial length MEK5 (L98 to P448 residues) expressed in mammalian expression system assessed as residual binding level at 1 uM by Kinomescan method relative to control"}, "[3]": {"molecular_target": "Rhodopsin kinase GRK7 (Homo sapiens) (UniProt Q8WTQ7)", "assay": "Binding affinity to wild-type human full length GRK7 (M1 to L553 residues) expressed in mammalian expression system assessed as residual binding level at 1 uM by Kinomescan method relative to control", "summary_of_the_method": "(§1)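 Single-point kinome-wide KINOMEscan binding panel, test compound at 1 μM, run by the provider's standard protocol.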"}, "[4]": {"molecular_target": "Tyrosine-protein kinase SYK (Homo sapiens) (UniProt P43405)", "assay": "Binding affinity to wild-type human partial length SYK (D354 to N635 residues) expressed in bacterial expression system assessed as residual binding level at 1 uM by Kinomescan method relative to control"}, "[5]": {"molecular_target": "SRSF protein kinase 2 (Homo sapiens) (UniProt P78362)", "assay": "Binding affinity to wild-type human full length SRPK2 (M1 to S686 residues) expressed in bacterial expression system assessed as residual binding level at 1 uM by Kinomescan method relative to control", "summary_of_the_method": "as §1"}, "[6]": {"molecular_target": "Casein kinase II subunit alpha' (Homo sapiens) (UniProt P19784)", "assay": "Binding affinity to wild-type human full length CSNK2A2 (M1 to R350 residues) expressed in mammalian expression system assessed as residual binding level at 1 uM by Kinomescan method relative to control"}, "[7]": {"molecular_target": "1-phosphatidylinositol 3-phosphate 5-kinase (Homo sapiens) (UniProt Q9Y2I7)", "assay": "Binding affinity to wild-type human partial length PIKFYVE (F1512 to C2098 residues) expressed in mammalian expression system assessed as residual binding level at 1 uM by Kinomescan method relative to control"}, "[8]": {"molecular_target": "Aurora kinase B (Homo sapiens) (UniProt Q96GD4)", "assay": "Binding affinity to wild-type human partial length AURKB (D25 to A303 residues) expressed in mammalian expression system assessed as residual binding level at 1 uM by Kinomescan method relative to control"}, "[9]": {"molecular_target": "BDNF/NT-3 growth factors receptor (Homo sapiens) (UniProt Q16620)", "assay": "Binding affinity to wild-type human partial length TRKB (Q547 to G838 residues) expressed in mammalian expression system assessed as residual binding level at 1 uM by Kinomescan method relative to control"}, "[10]": {"system": "Mast/stem cell growth factor receptor Kit (Homo sapiens), P10721 [D816V]", "assay": "Binding affinity to human partial length KIT D816V mutant (I571 to D952 residues) expressed in bacterial expression system assessed as residual binding level at 1 uM by Kinomescan method relative to control", "summary_of_the_method": "(§2)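 Kinome-wide selectivity panel run by the KINOMEscan method, with the test compound at a single concentration of 1 μM. Wild-type and mutant kinases were profiled in the same screen.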"}, "[11]": {"molecular_target": "Serine/threonine-protein kinase D3 (Homo sapiens) (UniProt O94806)", "assay": "Binding affinity to wild-type human partial length PRKD3 (S543 to E863 residues) expressed in bacterial expression system assessed as residual binding level at 1 uM by Kinomescan method relative to control"}, "[12]": {"molecular_target": "RAF proto-oncogene serine/threonine-protein kinase (Homo sapiens) (UniProt P04049)", "assay": "Binding affinity to wild-type human partial length RAF1 (I330 to T640 residues) expressed in bacterial expression system assessed as residual binding level at 1 uM by Kinomescan method relative to control"}, "[13]": {"system": "Tyrosine-protein kinase ABL1 (Homo sapiens), P00519 [Q252H]", "assay": "Binding affinity to human non-phosphorylated ABL1 Q252H mutant (S229 to K512 residues) expressed in mammalian expression system assessed as residual binding level at 1 uM by Kinomescan method relative to control", "summary_of_the_method": "as §2"}, "[14]": {"molecular_target": "Mitogen-activated protein kinase kinase kinase kinase 1 (Homo sapiens) (UniProt Q92918)", "assay": "Binding affinity to wild-type human full length HPK1 (M1 to R799 residues) expressed in bacterial expression system assessed as residual binding level at 1 uM by Kinomescan method relative to control"}, "CYP2D6": {"molecular_target": "CYP2D6 (Homo sapiens, UniProt P10635)", "assay": "Residual activity of CYP2D6 in human liver microsomes at 10 uM using dextromethorphan O-demethylase as substrate preincubated for 5 mins followed by NADPH addition measured after 15 mins by LC/MS/MS analysis relative to control", "details": "probe dextromethorphan (O-demethylation)"}, "[15]": {"molecular_target": "Mast/stem cell growth factor receptor Kit (Homo sapiens) (UniProt P10721)", "assay": "Binding affinity to wild-type human partial length autoinhibited KIT (Y545 to D952 residues) expressed in mammalian expression system assessed as residual binding level at 1 uM by Kinomescan method relative to control"}, "[16]": {"molecular_target": "Ephrin type-A receptor 7 (Homo sapiens) (UniProt Q15375)", "assay": "Binding affinity to wild-type human partial length EPHA7 (Y608 to S912 residues) expressed in bacterial expression system assessed as residual binding level at 1 uM by Kinomescan method relative to control"}, "[17]": {"molecular_target": "Ribosomal protein S6 kinase alpha-2 (Homo sapiens) (UniProt Q15349)", "assay": "Binding affinity to wild-type human partial length C-terminal RSK3 kinase domain 2 (V403 to K700 residues) expressed in bacterial expression system assessed as residual binding level at 1 uM by Kinomescan method relative to control"}, "[18]": {"molecular_target": "Serine/threonine-protein kinase ULK2 (Homo sapiens) (UniProt Q8IYT8)", "assay": "Binding affinity to wild-type human partial length ULK2 (M1 to S301 residues) expressed in mammalian expression system assessed as residual binding level at 1 uM by Kinomescan method relative to control"}, "[19]": {"system": "Mast/stem cell growth factor receptor Kit (Homo sapiens), P10721 [UNDEFINED MUTATION]", "assay": "Binding affinity to human partial length KIT V559D/V654 double mutant (Y545 to D952 residues) expressed in bacterial expression system assessed as residual binding level at 1 uM by Kinomescan method relative to control", "summary_of_the_method": "as §2"}, "[20]": {"molecular_target": "Tyrosine-protein kinase Lck (Homo sapiens) (UniProt P06239)", "assay": "Binding affinity to wild-type human partial length LCK (R207 to P509 residues) expressed in bacterial expression system assessed as residual binding level at 1 uM by Kinomescan method relative to control"}, "[21]": {"molecular_target": "Serine/threonine-protein kinase LATS1 (Homo sapiens) (UniProt O95835)", "assay": "Binding affinity to wild-type human partial length LATS1 (Q678 to V1130 residues) expressed in bacterial expression system assessed as residual binding level at 1 uM by Kinomescan method relative to control"}, "[22]": {"system": "Phosphatidylinositol 4,5-bisphosphate 3-kinase catalytic subunit alpha isoform (Homo sapiens), P42336 [H1047L]", "assay": "Binding affinity to human partial length PIK3CA H1047L mutant (R108 to N1068 residues) expressed in mammalian expression system assessed as residual binding level at 1 uM by Kinomescan method relative to control"}},
  "data": [
    {"smiles": "C=CC(=O)Nc1cc(Nc2ncc(Cl)c(Nc3ccccc3S(=O)(=O)C(C)C)n2)c(OC)cc1N(C)CCN(C)C", "values": [
      {"measurement": "Activity", "setting": "[1]", "result": 1.9, "unit": "%"},
      {"measurement": "Activity", "setting": "[2]", "result": 28, "unit": "%"},
      {"measurement": "Activity", "setting": "[3]", "result": 4.3, "unit": "%"},
      {"measurement": "Activity", "setting": "[4]", "result": 42, "unit": "%"},
      {"measurement": "Activity", "setting": "[5]", "result": 99, "unit": "%"},
      {"measurement": "Activity", "setting": "[6]", "result": 100, "unit": "%"},
      {"measurement": "Activity", "setting": "[7]", "result": 100, "unit": "%"},
      {"measurement": "Activity", "setting": "[8]", "result": 39, "unit": "%"},
      {"measurement": "Activity", "setting": "[9]", "result": 30, "unit": "%"},
      {"measurement": "Activity", "setting": "[10]", "result": 26, "unit": "%"},
      {"measurement": "Activity", "setting": "[11]", "result": 0, "unit": "%"},
      {"measurement": "Activity", "setting": "[12]", "result": 88, "unit": "%"},
      {"measurement": "Activity", "setting": "[13]", "result": 1.9, "unit": "%"},
      {"measurement": "Activity", "setting": "[14]", "result": 15, "unit": "%"},
      {"measurement": "Activity at […], 10 µM", "setting": "CYP2D6", "result": 90, "unit": "%"},
      {"measurement": "Activity", "setting": "[15]", "result": 66, "unit": "%"},
      {"measurement": "Activity", "setting": "[16]", "result": 68, "unit": "%"},
      {"measurement": "Activity", "setting": "[17]", "result": 27, "unit": "%"},
      {"measurement": "Activity", "setting": "[18]", "result": 4.3, "unit": "%"},
      {"measurement": "Activity", "setting": "[19]", "result": 57, "unit": "%"},
      {"measurement": "Activity", "setting": "[20]", "result": 14, "unit": "%"},
      {"measurement": "Activity", "setting": "[21]", "result": 82, "unit": "%"},
      {"measurement": "Activity", "setting": "[22]", "result": 86, "unit": "%"}
    ]}
  ]
}
